Values joined by “and” are separate entries in the source; they are usually repeats but may differ in a detail not shown here. Equal values may be shown once. Active and inactive are the calls of the source.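 The calls were made as follows, unless noted: active = duplicate-averaged activation above buffer control mean plus 5 SD of those controls; inactive = the rest.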
Columns and labels:
[1] = thallium flux activation in parental CHO cells, counter-screen for KCNQ1 potentiator project (AID 493006); conditions: parental CHO-K1 cells, FluxOR thallium flux, at 10 µM; stronger effect = higher value
Outline: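 Test system: parental CHO-K1 cells, FluxOR dye-loaded / Probe or stimulus: potassium plus thallium depolarizing stimulus, 5x stock 12.5 mM K2SO4, Tl2SO4 / Timing: overnight 37 °C plating, 90 min dye, 20 min dark compound / Measured by: kinetic thallium-flux fluorescence / Read-out: max-minus-min fluorescence over baseline, percent of buffer-to-R-L3 span / Benchmarks: buffer and R-L3 controls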

[2] = target: Potassium voltage-gated channel subfamily KQT member 1 (Homo sapiens) (UniProt P51787); assay: KCNQ1 potassium channel potentiators, confirmation, FluxOR thallium flux, CHO cells, duplicates (AID 493007;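 active = potentiation averaged over duplicate wells exceeding buffer-only control mean by more than 3 SD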;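 as to outcome: cells depolarized by a potassium plus thallium sulfate stimulus after compound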;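 as to potentiation: 0% = buffer-only wells and 100% = R-L3 activator control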); conditions: KCNQ1 cell line, FluxOR thallium flux fluorescence, at 10 µM; stronger effect = higher value, % of reference activator effect, buffer zero
Sequence of Potassium voltage-gated channel subfamily KQT member 1 (Homo sapiens) (P51787 whole entry, looked up): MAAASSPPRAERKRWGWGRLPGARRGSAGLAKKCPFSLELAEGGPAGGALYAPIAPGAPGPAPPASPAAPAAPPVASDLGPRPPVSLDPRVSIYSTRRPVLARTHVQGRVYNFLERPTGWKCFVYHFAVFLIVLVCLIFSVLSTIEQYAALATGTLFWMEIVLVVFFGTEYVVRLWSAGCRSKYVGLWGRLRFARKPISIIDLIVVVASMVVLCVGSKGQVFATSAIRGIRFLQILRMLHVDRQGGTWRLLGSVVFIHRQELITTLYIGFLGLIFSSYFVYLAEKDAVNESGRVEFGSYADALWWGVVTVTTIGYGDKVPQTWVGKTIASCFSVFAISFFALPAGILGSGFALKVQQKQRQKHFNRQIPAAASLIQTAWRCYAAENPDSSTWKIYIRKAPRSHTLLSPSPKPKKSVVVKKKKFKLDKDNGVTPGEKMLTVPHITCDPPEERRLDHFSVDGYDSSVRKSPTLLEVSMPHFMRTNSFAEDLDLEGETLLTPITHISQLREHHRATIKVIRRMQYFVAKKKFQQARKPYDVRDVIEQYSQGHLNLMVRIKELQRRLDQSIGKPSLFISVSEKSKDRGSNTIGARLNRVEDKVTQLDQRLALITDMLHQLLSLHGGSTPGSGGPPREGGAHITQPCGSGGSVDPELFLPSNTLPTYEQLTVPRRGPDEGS
Outline: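 Assay system: CHO cells carrying KCNQ1 | Controls: Buffer and R-L3 controls | Schedule: FluxOR dye loading 90 min, compound exposure 20 min, room temperature | Read-out: Baseline-normalized fluorescence change, percent of buffer-to-R-L3 range | Replicates: Each compound tested in duplicate | Technique: Kinetic thallium influx fluorescence with FluxOR dye, 10 s baseline, 110 s post-stimulus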

[3] = target: Potassium voltage-gated channel subfamily KQT member 2 (Rattus norvegicus) (UniProt O88943); assay: rat KCNQ2 channel potentiation, selectivity assay for KCNQ1 potentiator project, KCNQ2-CHO-K1 cells (AID 493009;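 active = mean duplicate potentiation above the buffer control mean plus 5 SD of buffer wells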;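 also: assay conditions were tuned for KCNQ1 rather than KCNQ2 modulators; signal is max minus min fluorescence divided by baseline after thallium stimulus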); conditions: FluxOR thallium flux fluorescence, at 10 µM; stronger effect = higher value, scaled: buffer 0, activator control 100
Sequence of Potassium voltage-gated channel subfamily KQT member 2 (Rattus norvegicus) (O88943 whole entry, looked up): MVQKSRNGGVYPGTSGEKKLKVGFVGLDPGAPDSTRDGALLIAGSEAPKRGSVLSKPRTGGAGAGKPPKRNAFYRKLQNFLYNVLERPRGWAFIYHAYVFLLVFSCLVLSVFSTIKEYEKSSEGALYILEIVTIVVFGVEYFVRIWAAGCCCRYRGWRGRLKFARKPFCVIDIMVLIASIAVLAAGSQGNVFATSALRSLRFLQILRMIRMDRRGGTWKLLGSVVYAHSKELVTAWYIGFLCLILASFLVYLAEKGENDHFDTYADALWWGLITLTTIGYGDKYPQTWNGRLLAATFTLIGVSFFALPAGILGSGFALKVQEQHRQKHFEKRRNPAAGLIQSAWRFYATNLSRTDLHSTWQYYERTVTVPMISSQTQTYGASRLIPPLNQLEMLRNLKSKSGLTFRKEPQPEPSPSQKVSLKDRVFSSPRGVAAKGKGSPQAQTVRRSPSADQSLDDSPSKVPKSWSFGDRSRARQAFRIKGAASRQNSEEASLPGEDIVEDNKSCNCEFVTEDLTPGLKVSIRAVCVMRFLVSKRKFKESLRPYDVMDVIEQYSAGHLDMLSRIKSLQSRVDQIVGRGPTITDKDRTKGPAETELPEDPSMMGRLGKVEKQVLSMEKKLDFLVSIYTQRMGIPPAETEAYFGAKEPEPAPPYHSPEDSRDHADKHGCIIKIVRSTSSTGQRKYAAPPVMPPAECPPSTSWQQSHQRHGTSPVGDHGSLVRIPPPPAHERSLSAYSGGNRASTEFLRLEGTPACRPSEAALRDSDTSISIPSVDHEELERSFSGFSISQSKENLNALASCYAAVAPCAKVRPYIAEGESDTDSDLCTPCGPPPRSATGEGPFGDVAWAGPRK

[4] = target: Potassium voltage-gated channel subfamily KQT member 1 (Homo sapiens) (UniProt P51787); assay: KCNQ1 channel current potentiators, confirmation, orthogonal assay for KCNQ1 potentiator project, IonWorks patch clamp, KCNQ1-CHO cells (AID 493184;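 active = current rise at least 3 SD above the untreated control mean in each of two repeat wells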;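 as to current potentiation: percent change of the same well's current before compound addition so 0% = no change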); conditions: automated patch clamp current, at 10 µM; stronger effect = higher value
Outline: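 Material: KCNQ1-expressing CHO cells; doses: 10 µM final, single point; probe or stimulus: voltage step from -90 mV holding to +40 mV, 2,000 ms; signal: automated voltage clamp, amphotericin B perforated patch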

Row | SMILES | outcome [1] | outcome [2] | outcome [3] | outcome [4] | activation [1] | potentiation [2] | potentiation [3] | current potentiation [4]
1 | O=C(O)CCC(=O)Nc1ccc(-c2nc3ccc(C(=O)c4ccccc4)cc3[nH]2)cc1 | inactive | inactive | inactive | inactive | – | – | – | –
2 | Cc1ccc(C(=O)NC(=S)N(C)Cc2ccccc2)cc1 | – | – | – | inactive | 146% (active) | 46% (active) | 178% (active) | –
3 | CCn1c(CC(=O)Nc2ccccc2)nnc1SCC(=O)Nc1nncs1 | inactive | inactive | inactive | inactive | – | – | – | –
4 | Cc1c(CN(C)C)c2c(n1C)C(=O)c1ccc(Br)cc1-2 | – | – | – | inactive | 146% (active) | 53% (active) | 159% (active) | –
5 | CSC(=S)N/N=C(\C)c1ccc(Br)cc1 | – | – | – | inactive | 309% (active) | 132% (active) | 258% (active) | –
6 | COc1ccc(-n2c(C)cc(C(=O)CCl)c2C)cc1 | inactive | inactive | inactive | inactive | – | – | – | –
7 | NC(=NCCCCCCN=C(N)/N=C(\N)Nc1ccc(Cl)cc1)/N=C(\N)Nc1ccc(Cl)cc1 | – | – | – | inactive | 240% (active) and 259% (active) | 59.5% (active) and 91.5% (active) | 183% (active) and 216% (active) | –
8 | Cc1nn(-c2ccccc2)c(Cl)c1/C=N\NC(=O)c1cncc(Br)c1 | inactive | inactive | inactive | inactive | – | – | – | –
9 | Cc1cccc(CS(=O)(=O)c2ncc(CO)n2C)c1 | inactive | inactive | inactive | inactive | – | – | – | –
10 | N#C/C(=C/c1cn(-c2ccccc2)nc1-c1cccc(S(=O)(=O)N2CCOCC2)c1)C(=O)NCc1ccco1 | inactive | inactive | inactive | inactive | – | – | – | –
11 | CC(C)c1nc2sc3c(=S)nc[nH]c3c2c2c1CCC2 | – | – | – | inactive | 247% (active) | 194% (active) | 310% (active) | –
12 | O=[N+]([O-])c1cc(C(F)(F)F)ccc1Oc1cccnc1[N+](=O)[O-] | inactive | inactive | inactive | inactive | – | – | – | –
13 | S=c1nc(COc2ccccc2)[nH]c2ccccc12 | – | – | – | inactive | 698% (active) | 212% (active) | 552% (active) | –
14 | O=C(NCc1ccccn1)c1ccc(COc2ccc(Cl)cc2)o1 | – | – | – | inactive | 138% (active) | 26.5% (active) | 156% (active) | –
15 | CC1(C)CC[C@]2(C(=O)O)CC[C@]3(C)C(=CCC4[C@@]5(C)CC[C@H](O)C(C)(C)C5[C@H](O)C[C@]43C)[C@@H]2C1 (stereo not given in full) | – | – | – | inactive | 184% (active) | 40.5% (active) | 182% (active) | –
16 | COc1ccc2[nH]c3c(c2c1)CCNC3C1CC=C(C)CC1 (stereo not given) | inactive | inactive | inactive | inactive | – | – | – | –
17 | Nc1c(-c2ccccc2)cnc2c(-c3ccccc3)cnn12 | inactive | inactive | inactive | inactive | – | – | – | –
18 | O=c1c2ccc(Cl)cc2[nH]c(=S)n1CCC1=CCCCC1 | – | – | – | inactive | 156% (active) | 48.5% (active) | 166% (active) | –
19 | CCOC(=O)Cn1nc(-c2ccc(F)cc2)cc(Cc2ccccc2)c1=O | inactive | inactive | inactive | inactive | – | – | – | –
20 | Cc1ccc(-n2c(C)cc(/C=N/NC(=O)CC3(C)OCCO3)c2C)c(C)c1 | inactive | inactive | inactive | inactive | – | – | – | –

Row | SMILES | outcome [1] | outcome [2] | outcome [3] | outcome [4] | activation [1] | potentiation [2] | potentiation [3] | current potentiation [4]
21 | O=c1c2ccccc2nc(-c2cccc(Cl)c2)n1O | – | – | – | inactive | 358% (active) | 100% (active) | 327% (active) | –
22 | COc1ccccc1C(=O)NNC(=O)C(=O)NCc1ccccc1 | – | – | – | inactive | 188% (active) | 59.5% (active) | 218% (active) | –
23 | CCOc1cc(CNc2ncnc3nc[nH]c23)ccc1OC | inactive | inactive | inactive | inactive | – | – | – | –
24 | CC1Oc2ccccc2OC1(O)c1ccccn1 (stereo not given) | – | – | – | inactive | 142% (active) | 26.5% (active) | 142% (active) | –
25 | CCc1nnc(NC(=O)CSc2n[nH]c(-c3ccccc3O)n2)s1 | inactive | inactive | inactive | inactive | – | – | – | –
26 | O=C(/C=C/c1ccccc1)C1C(=O)c2ccccc2C1=O | inactive | – | – | inactive | – | 25.5% (active) | 146% (active) | –
27 | CCOc1ccc(NC(=S)NC(=O)c2ccco2)cc1 | inactive | – | – | inactive | – | 29% (active) | 180% (active) | –
28 | Cc1ccc(NC(=S)N/N=C2/CCCCc3ccccc32)cc1 | – | – | – | inactive | 274% (active) | 324% (active) | 484% (active) | –
29 | Cc1noc(C)c1CSc1ncnc2sc(C)c(C)c12 | inactive | inactive | inactive | inactive | – | – | – | –
30 | CN(C)CCNC(=O)c1ccc2c(=O)n(Cc3ccc(Cl)cc3)c(=S)[nH]c2c1 | inactive | – | – | inactive | – | 25% (active) | 149% (active) | –
31 | CC(C)CCn1c(=S)[nH]c2ncccc2c1=O | – | inactive | inactive | inactive | 152% (active) | – | – | –
32 | COc1ccc(N2CCN(CC(=O)Nc3nc(C)cs3)CC2)cc1 | inactive | inactive | inactive | inactive | – | – | – | –
33 | Cc1ccccc1C(=O)Nc1nc(=S)ss1 | – | – | – | inactive | 250% (active) | 72% (active) | 267% (active) | –
34 | O=C(NC(=S)N(Cc1ccccc1)Cc1ccccc1)c1ccccc1F | – | – | – | inactive | 225% (active) | 208% (active) | 338% (active) | –
35 | O=C(COc1ccc2ccccc2c1)NNC(=O)[C@@H]1CCCC[C@@H]1C(=O)O | inactive | inactive | inactive | inactive | – | – | – | –
36 | CCOc1ccc(CN(CCC#N)C(=S)NC(=O)c2ccccc2)cc1 | – | – | – | inactive | 149% (active) | 47% (active) | 216% (active) | –
37 | CN1CCC(Oc2ccccc2Sc2ccc(C(F)(F)F)cc2)CC1 | inactive | inactive | inactive | inactive | – | – | – | –
38 | COc1ccc(-c2nnc(Nc3nc4c(OC)cccc4s3)o2)cc1 | – | – | – | inactive | 468% (active) | 164% (active) | 392% (active) | –
39 | CCCCCCCCCCCCC/C=C/[C@@H](O)[C@@H](N)CO | – | – | – | inactive | 406% (active) | 218% (active) | 414% (active) | –
40 | O=C(Nc1nnc(-c2ccc3c(c2)CCCC3)o1)c1ccccc1Cl | – | – | – | inactive | 184% (active) | 83% (active) | 267% (active) | –

Row | SMILES | outcome [1] | outcome [2] | outcome [3] | outcome [4] | activation [1] | potentiation [2] | potentiation [3] | current potentiation [4]
41 | CC(C)(C)C1CCc2c(sc(NC(=O)C3CC=CCC3C(=O)O)c2C#N)C1 (stereo not given) | – | – | – | inactive | 178% (active) | 53% (active) | 184% (active) | –
42 | Cc1ncc(CN2CCC(CO)(CCc3ccccc3)CC2)s1 | inactive | inactive | inactive | inactive | – | – | – | –
43 | Cc1cc(Cl)ccc1OCc1n[nH]c(=S)n1C1CCCCC1 | – | – | – | inactive | 190% (active) | 129% (active) | 212% (active) | –
44 | Cc1cccc(NC(=S)NC(=O)c2cc(-c3ccccc3)nc3ccccc23)c1 | inactive | – | inactive | inactive | – | 32% (active) | – | –
45 | CC12CCC(C/C1=N\N=C1\NC(=O)/C(=C\c3ccc(Cl)cc3)S1)C2(C)C (stereo not given) | – | – | – | inactive | 175% (active) | 74.5% (active) | 204% (active) | –
46 | CC(=O)c1c(C)[nH]c(-c2ccccc2)nc1=S | – | – | – | inactive | 151% (active) | 40% (active) | 178% (active) | –
47 | Cc1ccc(C(=O)CC(=O)c2cc(Cl)ccc2O)cc1 | – | – | – | inactive | 150% (active) | 42.5% (active) | 152% (active) | –
48 | CC(C)C1=NN(C(=O)c2ccccc2)C(O)(C(C)(C)C)C1 (stereo not given) | inactive | inactive | inactive | inactive | – | – | – | –
49 | CCN(CC)CCCNC(=O)c1[nH]c2ccccc2c1Sc1ccc(Cl)cc1 | inactive | – | inactive | – | – | 73% (active) | – | 29.6% (active)
50 | CNC(=S)N/N=C/c1cc(Br)cc(Br)c1O | – | inactive | inactive | inactive | 168% (active) | – | – | –
51 | CCC1(c2ccc(Cl)cc2)NC(=S)N(c2ccc(C)c(C)c2)N1 (stereo not given) | – | – | – | inactive | 706% (active) | 188% (active) | 550% (active) | –
52 | CC1=CC(=O)C=C(C)C1=NOS(=O)(=O)c1ccccc1 | inactive | inactive | inactive | inactive | – | – | – | –
53 | CC(C)(C)NC(=O)C(=O)NNC(=O)COc1ccc(Br)cc1 | – | – | – | inactive | 227% (active) | 53% (active) | 215% (active) | –
54 | CCSc1nnc(NC(=O)[C@H](C)NC(=O)c2ccccc2Cl)s1 | inactive | inactive | inactive | inactive | – | – | – | –
55 | O=C(CSc1nc2ccccc2s1)c1cc2ccccc2o1 | inactive | inactive | inactive | inactive | – | – | – | –
56 | Cc1ccc(-n2ncc3c(SCC(=O)NNC(=O)c4ccco4)ncnc32)cc1 | inactive | inactive | inactive | inactive | – | – | – | –
57 | CCC(O)C1CCN(Cc2cn(Cc3ccccc3)nc2-c2cc3ccccc3o2)CC1 (stereo not given) | – | – | – | inactive | 170% (active) | 75% (active) | 230% (active) | –
58 | O=c1c(-c2ccccc2)[n+]([O-])c2ccccc2n1O | inactive | inactive | inactive | inactive | – | – | – | –
59 | Cc1ccc2nc3c(cc(C(=O)NCC4CCCO4)c(=N)n3C3CCCC3)c(=O)n2c1 (stereo not given) | inactive | inactive | inactive | inactive | – | – | – | –
60 | S=c1[nH]c2cc(-c3ccccc3)ccc2o1 | – | – | – | inactive | 306% (active) | 89.5% (active) | 318% (active) | –

Source: PubChem BioAssay
